Test results from ChEMBL document CHEMBL1156574, “Synthesis and biological properties of benzothiazole, benzoxazole, and chromen-4-one analogues of the potent antitumor agent 2-(3,4-dimethoxyphenyl)-5-fluorobenzothiazole (PMX 610, NSC 721648)” (J Med Chem, 2008).
Active and inactive are the calls of the source. The rule behind the calls is not given here.

What was measured:
MCF7 [1] = assay: Antiproliferative activity against estrogen receptor positive human MCF7 cells after 72 hrs by MTT assay; type: functional; details: MCF7, 72 h
Summary of the method: (§1)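 Growth inhibition was tested in triplicate in breast lines MCF-7 (ER +ve) and MDA 468 (ER −ve). Values are means of three independent experiments, reported as GI50.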

[2] = Antiproliferative activity against estrogen receptor deficient human MDA468 cells after 72 hrs by MTT assay; type: functional; details: MDA-MB-468, 72 h; summary of the method: as §1
[3] = Cell cycle arrest in estrogen receptor deficient human MDA468 cells assessed as accumulation at G2/M phase at 0.1 uM after 72 hrs by flow cytometry; type: functional, cell-based; details: MDA-MB-468
Summary of the method: (§2)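 MDA 468 breast cells were left untreated or exposed for 24–72 h. Cellular DNA content was measured by flow cytometry, with 10 000 events per sample. Percentages in pre-G1, G1, S and G2/M were taken from the DNA histograms and compared with the nontreated control. Independent analyses were run ≥3 times.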

[4] = biological target: T1, Aryl hydrocarbon receptor (Rattus norvegicus, UniProt P41738); assay: Displacement of [3H]tetrachlorodibenzo-p-dioxin from aryl hydrocarbon receptor in CRL:WI rat liver cytosol
T1 sequence (P41738 whole entry): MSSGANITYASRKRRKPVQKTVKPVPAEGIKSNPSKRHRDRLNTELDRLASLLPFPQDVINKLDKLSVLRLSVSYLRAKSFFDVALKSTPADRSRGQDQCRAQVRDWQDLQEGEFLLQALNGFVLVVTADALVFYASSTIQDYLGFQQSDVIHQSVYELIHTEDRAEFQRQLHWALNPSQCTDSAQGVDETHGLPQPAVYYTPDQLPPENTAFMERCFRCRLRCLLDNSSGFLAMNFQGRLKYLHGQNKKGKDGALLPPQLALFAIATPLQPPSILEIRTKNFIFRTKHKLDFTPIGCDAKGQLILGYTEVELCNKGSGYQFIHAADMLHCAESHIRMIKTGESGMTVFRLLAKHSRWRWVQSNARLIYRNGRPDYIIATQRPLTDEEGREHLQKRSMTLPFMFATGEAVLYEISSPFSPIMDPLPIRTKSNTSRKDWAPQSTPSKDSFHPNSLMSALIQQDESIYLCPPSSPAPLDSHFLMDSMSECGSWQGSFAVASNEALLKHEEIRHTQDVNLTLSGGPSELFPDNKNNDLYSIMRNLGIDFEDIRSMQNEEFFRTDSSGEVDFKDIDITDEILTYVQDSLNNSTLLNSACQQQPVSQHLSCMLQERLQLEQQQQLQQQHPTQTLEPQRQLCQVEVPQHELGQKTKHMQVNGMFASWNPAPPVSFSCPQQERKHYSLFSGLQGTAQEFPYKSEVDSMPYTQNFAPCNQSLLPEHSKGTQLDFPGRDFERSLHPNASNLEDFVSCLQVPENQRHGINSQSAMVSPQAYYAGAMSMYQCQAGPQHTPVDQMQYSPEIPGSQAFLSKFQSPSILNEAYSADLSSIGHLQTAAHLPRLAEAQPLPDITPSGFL
Summary of the method: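 Aryl hydrocarbon receptor binding was measured in CRL:WI rat liver cytosol by displacement of [3H]tetrachlorodibenzo-p-dioxin. IC50 was determined, and Ki was also reported.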

[5] = Antiproliferative activity against estrogen receptor deficient human MDA468 cells after 72 hrs by MTT assay in presence of aryl hydrocarbon receptor antagonist alpha-naphthoflavone; type: functional; details: MDA-MB-468, 72 h
[6] = Cell cycle arrest in estrogen receptor deficient human MDA468 cells assessed as accumulation at G2/M phase at 0.1 uM after 48 hrs by flow cytometry; type: functional, cell-based; details: MDA-MB-468; summary of the method: as §2
[7] = Cell cycle arrest in estrogen receptor deficient human MDA468 cells assessed as accumulation at G2/M phase at 0.1 uM after 24 hrs by flow cytometry; type: functional, cell-based; details: MDA-MB-468; summary of the method: as §2
MCF7 [8] = assay: Antiproliferative activity against human estrogen receptor positive MCF7 cells after 72 hrs by MTT assay in presence of aryl hydrocarbon receptor antagonist alpha-naphthoflavone; type: functional; details: MCF7, 72 h
[9] = Cell cycle arrest in estrogen receptor deficient human MDA468 cells assessed as accumulation at S phase at 1 uM after 24 hrs by flow cytometry; type: functional, cell-based; details: MDA-MB-468; summary of the method: as §2
MDA-MB-468 = assay: Induction of apoptosis in estrogen receptor deficient human MDA468 cells assessed as accumulation at preG1 phase at 1 uM after 24 hrs by flow cytometry; type: functional, cell-based; summary of the method: as §2
[10] = Cell cycle arrest in estrogen receptor deficient human MDA468 cells assessed as accumulation at G2/M phase at 1 uM after 24 hrs by flow cytometry; type: functional, cell-based; details: MDA-MB-468; summary of the method: as §2

SMILES | GI50 (MCF7 [1]) | GI50 [2] | further results
COc1ccc2nc(-c3ccc(O)cc3)sc2c1 | 45.8 µM | 9.67 µM | 
Oc1ccc(-c2nc3ccc(F)cc3s2)cc1 | 54 µM | 0.5 µM | 
COc1ccc(-c2cc(=O)c3cc(F)ccc3o2)cc1OC | 83.4 µM | 20.6 µM | 
COc1ccc(-c2nc3ccc(F)cc3o2)c(OC)c1 | 69.9 µM | 3.29 µM | 
COc1ccc(-c2nc3cc(F)ccc3o2)cc1 | 22.7 µM | 0.76 µM | 
COc1cccc(OC)c1-c1nc2ccc(F)cc2o1 | 90.7 µM | 98.6 µM | 
COc1ccccc1-c1nc2ccc(F)cc2o1 | 0.82 µM | 1.19 µM | 
COc1cccc(OC)c1-c1nc2cc(F)ccc2o1 | 58.1 µM | 22 µM | 
COc1ccc(-c2nc3ccc(F)cc3o2)cc1 | 41 µM | 9.55 µM | 
Oc1ccc(-c2nc3ccc(Cl)cc3s2)cc1 | 26.5 µM | 0.28 µM | 
CCc1ccc2nc(-c3ccc(O)cc3)sc2c1 | > 100 µM | > 100 µM | 
COc1ccc(-c2nc3ccc(F)cc3o2)cc1OC | 3.53 µM | 0.017 µM | 
Fc1ccc2nc(-c3ccc4c(c3)OCO4)oc2c1 | 19.2 µM | 6.77 µM | 
Oc1cccc(-c2nc3cc(F)ccc3s2)c1 | 0.57 µM | 0.2 µM | 
Oc1ccc(-c2nc3cc(F)ccc3s2)cc1 | 0.4 µM | 0.21 µM | 
COc1ccc(-c2nc3cc(F)ccc3o2)cc1OC | 0.83 µM | 0.33 µM | Activity [9]: Active; Activity (MDA-MB-468): Active; Activity [7]: inactive; Activity [10]: Active

Continued, in another order:

GI50 (MCF7 [1]) | SMILES | GI50 [2] | further results
2.16 µM | COc1ccc(-c2nc3cc(F)ccc3o2)c(OC)c1 | 0.54 µM | 
< 0.0001 µM | COc1ccc(-c2nc3cc(F)ccc3s2)cc1OC | < 0.0001 µM | Activity [3]: Active; IC50 [4]: 0.025 µM; Ki [4]: 0.0068 µM; GI50 [5]: 0.27 µM; Activity [6]: Active; Activity [7]: Active; GI50 (MCF7 [8]): 0.514 µM
27.9 µM | COc1ccc(-c2cc(=O)c3ccc(F)cc3o2)cc1OC | 0.45 µM | 
35.1 µM | COc1cccc(-c2nc3ccc(F)cc3o2)c1 | 2.02 µM | 
62.3 µM | CS(=O)(=O)c1ccc2nc(-c3ccc(O)cc3)sc2c1 | 42.2 µM | 
61.4 µM | Fc1ccc2oc(-c3ccc4c(c3)OCO4)nc2c1 | 14.5 µM | 
45.4 µM | COc1cc(OC)cc(-c2nc3cc(F)ccc3o2)c1 | 0.79 µM | 
3.72 µM | COc1cc(OC)cc(-c2nc3ccc(F)cc3o2)c1 | 0.46 µM | 
0.36 µM | COc1ccccc1-c1nc2cc(F)ccc2o1 | 0.27 µM | 
85.7 µM | COc1ccc(-c2nc3cc(F)ccc3[nH]2)cc1OC | 94.4 µM | Activity [9]: inactive; Activity [7]: inactive
13.8 µM | Oc1ccc(-c2nc3cc(C(F)(F)F)ccc3s2)cc1 | 0.1 µM | 
39.5 µM | COc1cccc(-c2nc3cc(F)ccc3o2)c1 | 0.87 µM | 
1.09 µM | COc1cc(-c2nc3ccc(F)cc3o2)cc(OC)c1OC | 0.037 µM | 
> 100 µM | CCOc1ccc2nc(-c3ccc(O)cc3)sc2c1 | > 100 µM | 
4.16 µM | Oc1ccc(-c2nc3ccc(Br)cc3s2)cc1 | 0.28 µM | 
16 µM | COc1cc(-c2nc3cc(F)ccc3o2)cc(OC)c1OC | 2.58 µM | 
